Results as given in ChEMBL document CHEMBL1134314, “Characterization of the 1H-cyclopentapyrimidine-2,4(1H,3H)-dione derivative (S)-CPW399 as a novel, potent, and subtype-selective AMPA receptor full agonist with partial desensitization properties” (J Med Chem, 2001).
Calls of active or inactive are those of the source. No cut-off for these calls is given here.

Assays:
[1] = biological target: Glutamate receptor ionotropic, kainate; assay: Binding affinity towards Ionotropic glutamate receptor kainate in rat brain; type: tissue-based
Procedure, shortened: (§1)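 Radioligand competition binding on native ionotropic glutamate receptors in rat brain membranes. Inactivity was defined at 10^-4 M. Values are means ± SEM of three to four competition experiments, each run in triplicate.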

[2] = biological target: Glutamate NMDA receptor (Rattus norvegicus) (UniProt P35439+Q00959+Q00960+Q00961+Q62645+Q8VHN2+Q9R1M7); assay: Binding affinity towards NMDA receptor; not active; type: protein-complex assay; procedure, shortened: as §1
[3] = Hill slope was determined
[4] = biological target: Glutamate receptor ionotropic, AMPA (Rattus norvegicus, UniProt P19490+P19491+P19492+P19493); assay: Binding affinity towards AMPA receptor in rat brain; type: tissue-based

| Ki [1] | NA [2] | Hill coefficient [3] | Ki [4] | SMILES |
| --- | --- | --- | --- | --- |
| 7.94 µM | inactive | 0.95 nH [middle of 8 runs] |  | N[C@@H](Cn1c2c(c(=O)[nH]c1=O)CCC2)C(=O)O |
| > 10 µM |  |  | 1.37 µM | N[C@@H](Cn1c2c(c(=O)[nH]c1=S)CCC2)C(=O)O |
